Assay results from PubChem BioAssay AID1800 (The Scripps Research Institute Molecular Screening Center, 2009).
In all, about 290,000 compounds went through this assay and about 1,600 (0.55%) were called active.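 How the source made its calls: active means inhibition above the mean of all tested compounds plus 3 SD, set per campaign (cut at about 35% in these data); inactive means the rest.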 What follows is part of a selection rich in actives, with near analogues and random picks from the rest.

What follows are molecules tested on Hepatitis C virus NS3 helicase (assay: HCV NS3 DNA unwinding blockers – biochemical, Cy5 molecular beacon fluorescence, primary screen (AID 1800;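 further: 0% = DMSO wells and 100% = thioflavine S control wells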)). Details: at 10.9 µM, hits give high values.
How it was run: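 Control set: DMSO versus 110 µM thioflavine S; Material: NS3 helicase fragment of HCV; Measured by: Cy5 fluorescence at 0 and 60 min, beacon hairpin quenching; Read-out basis: percent inhibition from t60/t0 fluorescence ratio; Times: reaction time 60 min, 25 °C; Repeats: single replicate; Compound dosing: single dose, 10.9 µM nominal final, DMSO 0.8% final.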
With `CC1CCN(S(=O)(=O)c2ccc(NC(=O)C3CC(=O)N(c4ccccc4)C3)cc2)CC1` (centres undefined) the inhibition was -43.1% (inactive).
In the case of `Cc1cc(C(=O)N/N=C/c2ccccc2[N+](=O)[O-])c(C)o1`, the inhibition was 5.42% (inactive).
In the case of `O=c1cc(O)c(-c2cccc(C(F)(F)F)c2)c(Cl)[nH]1`, the inhibition was 13.8% (inactive).
With `Cc1cc(O)c(C(=O)/C=C/c2c(F)c(F)c(F)c(F)c2F)c(=O)o1` the inhibition was 53.7% (active).
For `COc1ccc(/C=C/C(=O)c2cc(Br)ccc(=O)c2O)cc1`, the inhibition was 45.2% (active).
`Cc1ccc(S(=O)(=O)NCCSc2ccccc2)cc1[N+](=O)[O-]` was tested, and the inhibition was -4.6% (inactive).
For `COc1ccc(C)cc1-n1nnnc1SCC(=O)c1cc(C)n(Cc2ccco2)c1C`, the inhibition was 52.1% (active).
In the case of `CCCCn1c(O)c(N=NC(=O)Cn2c(C(F)(F)F)nc3ccccc32)c2ccccc21`, the inhibition was 0.68% (inactive).
For `Cc1cc(N2C(=O)C(O)=C(C(=O)c3ccc(C)o3)C2c2ccc(OCc3ccccc3)cc2)no1` (centres undefined), the inhibition was 87.7% (active).
For `CCCOc1ccc(C2C(C(=O)c3ccc(C)o3)=C(O)C(=O)N2CCCn2ccnc2)cc1` (centres undefined), the inhibition was -15.3% (inactive).
For `O=c1[nH]c(/C=C\c2cccc(C(F)(F)F)c2)nc(O)c1[N+](=O)[O-]`, the inhibition was 47.4% (active).
With `CN(CCc1ccccc1)c1ccc([N+](=O)[O-])cn1` the inhibition was -0.4% (inactive).
With `O=C(NC1CCCC1)c1cc(-c2ccccc2)on1` the inhibition was -12.1% (inactive).
In the case of `CC(=O)Nc1ccc(C(=O)N(C2=NC(C)CS2)c2ccc(Cl)cc2)cc1` (centres undefined), the inhibition was -10.2% (inactive).
`CCC1(C(=O)c2ccccc2)C(c2cccc([N+](=O)[O-])c2)C1(C(=O)OC)C(=O)OC` (centres undefined) was tested, and the inhibition was -10.6% (inactive).
`O=C(N/N=C/c1ccco1)c1ccc(C(=O)N/N=C/c2ccco2)o1` was tested, and the inhibition was -3.79% (inactive).
In the case of `Nc1ccc2nc3c(=O)[nH]c(=S)[nH]c3nc2c1`, the inhibition was 80.4% (active).
With `O=C1C=CC(=O)N1c1ccc(N2CCCCC2)cc1` the inhibition was 45.2% (active).
In the case of `CC(=O)c1ccccc1OCc1ccc(C(=O)c2ccccc2)cc1`, the inhibition was -8.3% (inactive).
With `COc1ccccc1C1/C(=C(/O)c2ccc(OC(C)C)cc2)C(=O)C(=O)N1c1cc(C)on1` (centres undefined) the inhibition was 43.1% (active).
For `CCOC(=O)C1=C(O)/C(=C/c2cc(C)n(-c3ccccc3)c2C)N=C1C`, the inhibition was 46.3% (active).
For `Nc1c(C(=O)c2cccs2)sc2nsc(SCCN3CCCCC3)c12`, the inhibition was -21.1% (inactive).
`CC(=O)N1c2ccc(S(=O)(=O)N3CCCC(C(=O)Nc4ccc(C)cc4C)C3)cc2CC1C` (centres undefined) was tested, and the inhibition was -18.4% (inactive).
For `O=C1c2ccccc2S(=O)(=O)N1Cc1c(F)cccc1Cl`, the inhibition was 0.54% (inactive).
In the case of `COCCN1CCn2c(nc3cc(NS(C)(=O)=O)ccc32)C1`, the inhibition was -2.65% (inactive).
In the case of `CCN(CC)CCOc1ccc2c(c1)C(=NNC(=O)c1ccccn1)c1cc(OCCN(CC)CC)ccc1-2`, the inhibition was 41% (active).
For `O=C(c1cccc(C(=O)N2CCN(c3ccc(F)cc3)CC2)c1)N1CCN(c2ccc(F)cc2)CC1`, the inhibition was -2.81% (inactive).
With `Cc1cccc(CCNS(=O)(=O)c2ccc(S(=O)(=O)NC3CCCC3)cc2)c1` the inhibition was -9.33% (inactive).
`CC(C)(COC(=O)Nc1ccccc1)COC(=O)Nc1ccccc1` was tested, and the inhibition was -7.99% (inactive).
With `O=C(NC(=S)Nc1ccccc1N1CCCCC1)c1ccc(F)cc1` the inhibition was 1.82% (inactive).
`O=C(O)C(c1ccccc1)N1C(=O)/C(=C\c2ccc(-c3cccc(Cl)c3)o2)SC1=S` (centres undefined) was tested, and the inhibition was 8.54% (inactive).
In the case of `CNS(=O)(=O)c1cccc(C(=O)NC2CCCc3ccccc32)c1` (centres undefined), the inhibition was 37% (active).
In the case of `CC1CN(C(=S)Nc2cccc(F)c2)CC(C)O1` (centres undefined), the inhibition was -3.8% (inactive).
In the case of `O=C(NNc1ccccn1)c1ccc(Cl)nc1`, the inhibition was -0.49% (inactive).
In the case of `O=S(=O)(NC1CC1)c1ccc(Cl)cc1`, the inhibition was 4.09% (inactive).
`O=C(CSC(=S)N1CCCCC1)c1c(F)cccc1F` was tested, and the inhibition was 4.19% (inactive).
`C#CCOc1ccc(/C=C2/C(=O)NN(c3ccccc3)C2=O)cc1OC` was tested, and the inhibition was 27.8% (inactive).
With `CC(=O)c1cccc(NC(=S)N2CCN(S(C)(=O)=O)CC2)c1` the inhibition was -3.09% (inactive).
For `CC(=O)Nc1ccc(Nc2c3ccccc3nc3ccccc23)cc1`, the inhibition was 38.4% (active).
For `C=CCOc1cccc(C2C(C(=O)c3ccc(C)o3)=C(O)C(=O)N2CCCn2ccnc2)c1` (centres undefined), the inhibition was -4.21% (inactive).
In the case of `Cc1nc2nc(SCC(=O)NCc3ccco3)nn2c(C)c1Cc1ccccc1`, the inhibition was 2.25% (inactive).
With `COc1ccc(NC(=O)CC2C(=O)NC3CCCCC3N2C(=O)c2ccc(F)cc2)cc1` (centres undefined) the inhibition was -15.6% (inactive).
In the case of `Cc1cc(C(=O)COC(=O)CNC(=O)c2ccc(F)cc2)c(C)n1Cc1ccco1`, the inhibition was 10% (inactive).
For `CCC(NC(=O)c1ccccc1NC(=O)c1ccccc1)C(=O)NNC(=O)CSc1nc2ccccc2o1` (centres undefined), the inhibition was -3.35% (inactive).
For `CCOCCCN(C)C1CCN(C(=O)c2oc3ccccc3c2NC(=O)COc2cccc(C)c2)CC1`, the inhibition was -20.2% (inactive).
With `CN1C/C(=C/c2cccs2)C(=O)/C(=C\c2cccs2)C1` the inhibition was 9.92% (inactive).
For `CCOC(=O)C1Sc2[nH]c(=O)sc2C(c2ccc(Cl)cc2)C1C(=O)OCC` (centres undefined), the inhibition was 17.4% (inactive).
In the case of `CCOc1ccccc1/C=c1\sc2nc(-c3ccco3)nn2c1=O`, the inhibition was 27.9% (inactive).
`Cc1cccc(NC(=O)c2sc3nc(N4CCOCC4)c4c(c3c2N)CCCC4)c1` was tested, and the inhibition was 18.7% (inactive).
In the case of `Cc1ccc(C)c(S(=O)(=O)N2CCCOC2CNC(=O)C(=O)NC2CCCCC2)c1` (centres undefined), the inhibition was 8.68% (inactive).
`CC(OC(=O)c1ccccc1N1C(=O)C2C3CCC(C3)C2C1=O)C(=O)c1ccccc1` (centres undefined) was tested, and the inhibition was 1.1% (inactive).
In the case of `CC(NS(=O)(=O)c1ccc(OCC(=O)N2CCCC2)cc1)c1ccccc1` (centres undefined), the inhibition was -5.83% (inactive).
In the case of `COc1cc(CN2CCC(C(N)=O)CC2)ccc1OCc1ccccc1`, the inhibition was -5.96% (inactive).
For `COc1ccc(NC(=O)CCN2C(=O)/C(=C/c3ccc4c(c3)OCO4)SC2=S)cc1`, the inhibition was -4.44% (inactive).
For `Cc1ccc(-c2n[nH]c(=S)n2/N=C/c2cc3c(cc2[N+](=O)[O-])OCO3)cc1`, the inhibition was 8.58% (inactive).
`COc1ccc(OC)c(-n2nnnc2SCC(=O)Nc2cc(C)ccc2OC)c1` was tested, and the inhibition was -1.59% (inactive).
With `COc1ccc(/C=N/OCc2ccccc2C#N)c(OC)c1` the inhibition was -11.6% (inactive).
With `O=C(CCl)NNc1cccc(Cl)n1` the inhibition was 60.9% (active).
With `Cc1ccc(S(=O)(=O)Oc2ccc(/C=N/NC(=O)c3ccncc3)cc2)cc1` the inhibition was -3.55% (inactive).
With `CCOC(=O)C1=C(O)/C(=C/c2ccc(OCC(=O)Nc3ccc(C)cc3)cc2)N=C1C` the inhibition was 8.39% (inactive).
In the case of `COc1cccc(NC(=O)CSc2nnc(Cc3ccc(OC)c(OC)c3)o2)c1`, the inhibition was -10.1% (inactive).
For `O=C(Nc1ccc2nccnc2c1)c1ccco1`, the inhibition was -0.83% (inactive).
In the case of `COc1ccc(-n2ncc3c(SCC(=O)NNC(C)=O)ncnc32)cc1`, the inhibition was 5.53% (inactive).
In the case of `COc1ccc(C2=NN(C(C)=O)C(c3ccccc3)C2)cc1` (centres undefined), the inhibition was -3.52% (inactive).
In the case of `O=C(CN1CCN(c2ccc(O)cc2)CC1)Nc1cc(S(=O)(=O)N2CCOCC2)ccc1Cl`, the inhibition was 13.6% (inactive).
`O=C(COc1ccc2c(c1)CCC2)N1CCN(c2ccc(F)cc2)CC1` was tested, and the inhibition was -11.2% (inactive).
`Fc1cccc(Cl)c1CSc1ccc(-c2ccco2)nn1` was tested, and the inhibition was 5.94% (inactive).
For `CCc1ccc(NC(=O)Nc2ccncc2)cc1`, the inhibition was -8.08% (inactive).
`Cc1ccc(C(=O)/C=C/Nc2ccc(S(=O)(=O)Nc3onc(C)c3C)cc2)cc1` was tested, and the inhibition was 23.3% (inactive).
`CCC(C)NC(=O)C1c2ccccc2C(=O)N1Cc1ccccc1` (centres undefined) was tested, and the inhibition was -11.1% (inactive).
With `COc1ccc(NC(=O)CSc2ccc(-c3ccco3)nn2)c(OC)c1` the inhibition was 36.8% (active).
In the case of `Cc1ccc(C(c2nnnn2CS(=O)(=O)c2ccc(C)cc2)N2CCC(C)CC2)cc1` (centres undefined), the inhibition was -6.3% (inactive).
`Cc1ccc(OCc2cc(C(=O)N(C)CCn3ccnc3C)no2)cc1C` was tested, and the inhibition was -14.7% (inactive).
In the case of `COc1cc(C2C(C(=O)c3ccco3)=C(O)C(=O)N2c2cc(C)on2)ccc1OCc1ccccc1` (centres undefined), the inhibition was 43.6% (active).
With `COc1ccc(/C=C2\SC(=S)N(CCCC(=O)NC3CCCC3)C2=O)cc1OC` the inhibition was 19% (inactive).
`Cc1cc(C)n(CCC(=O)N2CCN(S(=O)(=O)c3ccc(C)c(C)c3)CC2)n1` was tested, and the inhibition was -5.54% (inactive).
In the case of `CCCN1CCn2c3c(c4cc(Br)ccc42)CCCC31` (centres undefined), the inhibition was -17.6% (inactive).
`CC1CCCN(c2ccc(C(=O)NCCc3ccccc3)cn2)C1` (centres undefined) was tested, and the inhibition was -1.78% (inactive).
For `COc1cc(C2CC(=O)N3CN(Cc4ccccc4)CSC3=C2C#N)ccc1OCc1ccccc1` (centres undefined), the inhibition was 52.1% (active).
With `CC(=O)N1CCC(C(=O)Nc2nc(-c3ccccc3)ns2)CC1` the inhibition was 1.62% (inactive).
For `O=C(CSCc1ccccc1)Nc1ccccc1`, the inhibition was -0.15% (inactive).
For `COc1cccc(NCCC(=O)c2cccc([N+](=O)[O-])c2)c1`, the inhibition was 2.63% (inactive).
For `Cc1cccc(NC(=O)c2ccc3c(=O)n(CC4CCCO4)c(=S)[nH]c3c2)c1` (centres undefined), the inhibition was -9.4% (inactive).
In the case of `CN(C)c1ccc(N/C=C/C(=O)C(F)(F)F)cc1`, the inhibition was 47.6% (active).
`CN(Cc1ccc(F)cc1)C(=O)COc1ccc2ccccc2c1` was tested, and the inhibition was -17.8% (inactive).
For `COc1ccc(/C=C2\SC(=S)N(CCC(=O)Nc3cccc(C(=O)O)c3)C2=O)cc1OC`, the inhibition was 61% (active).
For `COC(=O)c1c(C)[nH]c(C(=O)NCCc2ccc(S(N)(=O)=O)cc2)c1C`, the inhibition was -6.64% (inactive).
In the case of `C=CCOc1ccc(/C=C2/C(=O)ON=C2C)cc1OCC`, the inhibition was 16.9% (inactive).
In the case of `CC(Oc1ccccc1)C(=O)Nc1oc(-c2ccco2)c(-c2ccco2)c1C#N` (centres undefined), the inhibition was 52.5% (active).
